ChEMBL document CHEMBL1806394, “Synthesis, in vitro evaluation and molecular docking studies of new triazole derivatives as antifungal agents” (2011)
In brackets after ≈: the same amount, converted by molar mass.

How the values were obtained:
Type in all cases: functional
Cryptococcus neoformans = experiment: Antifungal activity against Cryptococcus neoformans BLS108 by micro-broth dilution method
Summary of the method: (§1)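 MIC80 determined by broth microdilution following NCCLS methods. C. albicans SC5314 and Y0109 and C. neoformans BLS108 served as quality-control strains and were included in every assay. Fluconazole, itraconazole, voriconazole and amphotericin B were run as positive controls.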

Trichophyton rubrum = experiment: Antifungal activity against Trichophyton rubrum by micro-broth dilution method; summary of the method: as §1
Kluyveromyces marxianus = experiment: Antifungal activity against Candida kefyr by micro-broth dilution method
Candida parapsilosis = experiment: Antifungal activity against Candida parapsilosis by micro-broth dilution method; settings: Lodderomyces parapsilosis; summary of the method: as §1
Aspergillus fumigatus = experiment: Antifungal activity against Aspergillus fumigatus by micro-broth dilution method; summary of the method: as §1
Candida albicans [1] = experiment: Antifungal activity against Candida albicans SC5314 by micro-broth dilution method; summary of the method: as §1
Candida albicans [2] = experiment: Antifungal activity against Candida albicans Y0109 by micro-broth dilution method; summary of the method: as §1
Candida tropicalis = experiment: Antifungal activity against Candida tropicalis by micro-broth dilution method; summary of the method: as §1

MIC80 (Cryptococcus neoformans) [µg/mL] | MIC80 (Trichophyton rubrum) [µg/mL] | MIC80 (Kluyveromyces marxianus) [µg/mL] | MIC80 (Candida parapsilosis) [µg/mL] | MIC80 (Aspergillus fumigatus) [µg/mL] | MIC80 (Candida albicans [1]) [µg/mL] | MIC80 (Candida albicans [2]) [µg/mL] | MIC80 (Candida tropicalis) [µg/mL] | SMILES
16 (≈ 26.8 µM) | > 64 | > 64 | 1 (≈ 1.68 µM) | > 64 | 1 (≈ 1.68 µM) | 4 (≈ 6.71 µM) | 4 (≈ 6.71 µM) | O=C(Nc1ccc(-n2cnn(CC(O)(Cn3cncn3)c3ccc(F)cc3F)c2=O)cc1)c1ccccc1Br (single isomer, unassigned)
0.0625 (≈ 0.0886 µM) | 0.0625 (≈ 0.0886 µM) | 0.0625 (≈ 0.0886 µM) | 0.0625 (≈ 0.0886 µM) | 0.0625 (≈ 0.0886 µM) | 0.0625 (≈ 0.0886 µM) | 0.0625 (≈ 0.0886 µM) | 0.0625 (≈ 0.0886 µM) | CCC(C)n1ncn(-c2ccc(N3CCN(c4ccc(OCC5COC(Cn6cncn6)(c6ccc(Cl)cc6Cl)O5)cc4)CC3)cc2)c1=O (stereo unspecified) [ITRACONAZOLE]
> 64 | > 64 | > 64 | 0.0156 (≈ 0.0293 µM) | > 64 | 0.25 (≈ 0.47 µM) | 0.0625 (≈ 0.118 µM) | 1 (≈ 1.88 µM) | Cc1ccccc1C(=O)Nc1ccc(-n2cnn(CC(O)(Cn3cncn3)c3ccc(F)cc3F)c2=O)cc1 (single isomer, unassigned)
> 64 | > 64 | 16 (≈ 29.2 µM) | 0.0625 (≈ 0.114 µM) | > 64 | 0.0625 (≈ 0.114 µM) | 0.0625 (≈ 0.114 µM) | 1 (≈ 1.83 µM) | COc1cccc(C(=O)Nc2ccc(-n3cnn(CC(O)(Cn4cncn4)c4ccc(F)cc4F)c3=O)cc2)c1 (single isomer, unassigned)
> 64 | > 64 | > 64 | > 64 | > 64 | 4 (≈ 6.92 µM) | 16 (≈ 27.7 µM) | > 64 | O=C(/C=C/c1ccc(Cl)cc1)Nc1ccc(-n2cnn(CC(O)(Cn3cncn3)c3ccc(F)cc3F)c2=O)cc1 (single isomer, unassigned)
64 (≈ 112 µM) | 4 (≈ 6.97 µM) | > 64 | 0.0625 (≈ 0.109 µM) | > 64 | 0.0625 (≈ 0.109 µM) | 1 (≈ 1.74 µM) | 0.25 (≈ 0.436 µM) | CC(C)(C)c1ccc(C(=O)Nc2ccc(-n3cnn(CC(O)(Cn4cncn4)c4ccc(F)cc4F)c3=O)cc2)cc1 (single isomer, unassigned)
> 64 | > 64 | 64 (≈ 107 µM) | 16 (≈ 26.8 µM) | > 64 | 4 (≈ 6.71 µM) | 16 (≈ 26.8 µM) | 16 (≈ 26.8 µM) | O=C(Nc1ccc(-n2cnn(CC(O)(Cn3cncn3)c3ccc(F)cc3F)c2=O)cc1)c1cccc(Br)c1 (single isomer, unassigned)
> 64 | > 64 | > 64 | 1 (≈ 1.7 µM) | > 64 | > 64 | > 64 | > 64 | O=C(/C=C/c1ccc([N+](=O)[O-])cc1)Nc1ccc(-n2cnn(CC(O)(Cn3cncn3)c3ccc(F)cc3F)c2=O)cc1 (single isomer, unassigned)
> 64 | > 64 | > 64 | 4 (≈ 7.12 µM) | > 64 | 1 (≈ 1.78 µM) | 1 (≈ 1.78 µM) | 4 (≈ 7.12 µM) | O=C(/C=C/c1ccccc1F)Nc1ccc(-n2cnn(CC(O)(Cn3cncn3)c3ccc(F)cc3F)c2=O)cc1 (single isomer, unassigned)
64 (≈ 117 µM) | > 64 | 4 (≈ 7.33 µM) | 0.25 (≈ 0.458 µM) | > 64 | 0.25 (≈ 0.458 µM) | 0.25 (≈ 0.458 µM) | 0.25 (≈ 0.458 µM) | Cc1ccc(C(=O)Nc2ccc(-n3cnn(CC(O)(Cn4cncn4)c4ccc(F)cc4F)c3=O)cc2)cc1C (single isomer, unassigned)
> 64 | > 64 | > 64 | 16 (≈ 28.5 µM) | > 64 | 16 (≈ 28.5 µM) | 16 (≈ 28.5 µM) | > 64 | O=C(/C=C/c1cccc(F)c1)Nc1ccc(-n2cnn(CC(O)(Cn3cncn3)c3ccc(F)cc3F)c2=O)cc1 (single isomer, unassigned)
> 64 | > 64 | > 64 | 1 (≈ 1.66 µM) | > 64 | 1 (≈ 1.66 µM) | 16 (≈ 26.5 µM) | > 64 | COc1ccc(OC)c(/C=C/C(=O)Nc2ccc(-n3cnn(CC(O)(Cn4cncn4)c4ccc(F)cc4F)c3=O)cc2)c1 (single isomer, unassigned)
> 64 | > 64 | > 64 | 4 (≈ 6.63 µM) | > 64 | 1 (≈ 1.66 µM) | 1 (≈ 1.66 µM) | 1 (≈ 1.66 µM) | COc1ccc(/C=C/C(=O)Nc2ccc(-n3cnn(CC(O)(Cn4cncn4)c4ccc(F)cc4F)c3=O)cc2)cc1OC (single isomer, unassigned)
> 64 | > 64 | > 64 | > 64 | > 64 | 1 (≈ 1.75 µM) | 4 (≈ 7 µM) | 16 (≈ 28 µM) | Cc1cccc(/C=C/C(=O)Nc2ccc(-n3cnn(CC(O)(Cn4cncn4)c4ccc(F)cc4F)c3=O)cc2)c1C (single isomer, unassigned)
> 64 | > 64 | 4 (≈ 6.82 µM) | 0.0156 (≈ 0.0266 µM) | > 64 | 0.0625 (≈ 0.107 µM) | 0.0625 (≈ 0.107 µM) | 0.25 (≈ 0.426 µM) | O=C(Nc1ccc(-n2cnn(CC(O)(Cn3cncn3)c3ccc(F)cc3F)c2=O)cc1)c1ccc(Cl)cc1Cl (single isomer, unassigned)
> 64 | > 64 | 16 (≈ 30.1 µM) | 0.25 (≈ 0.47 µM) | > 64 | 0.0625 (≈ 0.118 µM) | 0.0625 (≈ 0.118 µM) | 1 (≈ 1.88 µM) | Cc1ccc(C(=O)Nc2ccc(-n3cnn(CC(O)(Cn4cncn4)c4ccc(F)cc4F)c3=O)cc2)cc1 (single isomer, unassigned)
> 64 | > 64 | > 64 | 0.0625 (≈ 0.118 µM) | > 64 | 0.0625 (≈ 0.118 µM) | 0.0625 (≈ 0.118 µM) | 1 (≈ 1.88 µM) | Cc1cccc(C(=O)Nc2ccc(-n3cnn(CC(O)(Cn4cncn4)c4ccc(F)cc4F)c3=O)cc2)c1 (single isomer, unassigned)
> 64 | 4 (≈ 6.65 µM) | > 64 | 1 (≈ 1.66 µM) | > 64 | 0.25 (≈ 0.416 µM) | 1 (≈ 1.66 µM) | 64 (≈ 106 µM) | O=C(Nc1ccc(-n2cnn(CC(O)(Cn3cncn3)c3ccc(F)cc3F)c2=O)cc1)c1ccc(OC(F)(F)F)cc1 (single isomer, unassigned)
0.0625 (≈ 0.113 µM) | > 64 | 1 (≈ 1.81 µM) | 1 (≈ 1.81 µM) | > 64 | 1 (≈ 1.81 µM) | 1 (≈ 1.81 µM) | 1 (≈ 1.81 µM) | O=C(Nc1ccc(-n2cnn(CC(O)(Cn3cncn3)c3ccc(F)cc3F)c2=O)cc1)c1ccc(Cl)cc1 (single isomer, unassigned)
> 64 | 64 (≈ 109 µM) | 16 (≈ 27.2 µM) | 0.0039 (≈ 0.00663 µM) | > 64 | 0.00024 (≈ 0.000408 µM) | 0.00024 (≈ 0.000408 µM) | 0.25 (≈ 0.425 µM) | O=C(/C=C/c1cccc([N+](=O)[O-])c1)Nc1ccc(-n2cnn(CC(O)(Cn3cncn3)c3ccc(F)cc3F)c2=O)cc1 (single isomer, unassigned)
> 64 | > 64 | > 64 | > 64 | > 64 | 4 (≈ 6.97 µM) | > 64 | > 64 | COc1ccc(/C=C/C(=O)Nc2ccc(-n3cnn(CC(O)(Cn4cncn4)c4ccc(F)cc4F)c3=O)cc2)cc1 (single isomer, unassigned)
16 (≈ 25.7 µM) | > 64 | > 64 | 16 (≈ 25.7 µM) | > 64 | 1 (≈ 1.61 µM) | 1 (≈ 1.61 µM) | 1 (≈ 1.61 µM) | O=C(/C=C/c1cccc(Br)c1)Nc1ccc(-n2cnn(CC(O)(Cn3cncn3)c3ccc(F)cc3F)c2=O)cc1 (single isomer, unassigned)
> 64 | > 64 | > 64 | 4 (≈ 7.15 µM) | > 64 | 4 (≈ 7.15 µM) | 4 (≈ 7.15 µM) | 4 (≈ 7.15 µM) | CC(C)c1ccc(C(=O)Nc2ccc(-n3cnn(CC(O)(Cn4cncn4)c4ccc(F)cc4F)c3=O)cc2)cc1 (single isomer, unassigned)
> 64 | > 64 | 64 (≈ 117 µM) | 0.0625 (≈ 0.115 µM) | > 64 | 0.0625 (≈ 0.115 µM) | 0.0625 (≈ 0.115 µM) | 1 (≈ 1.83 µM) | Cc1ccc(C(=O)Nc2ccc(-n3cnn(CC(O)(Cn4cncn4)c4ccc(F)cc4F)c3=O)cc2)c(C)c1 (single isomer, unassigned)
> 64 | > 64 | > 64 | 0.0625 (≈ 0.109 µM) | > 64 | 0.0156 (≈ 0.0272 µM) | 0.0156 (≈ 0.0272 µM) | 0.25 (≈ 0.436 µM) | CCCCc1ccc(C(=O)Nc2ccc(-n3cnn(CC(O)(Cn4cncn4)c4ccc(F)cc4F)c3=O)cc2)cc1 (single isomer, unassigned)

SMILES | MIC80 (Cryptococcus neoformans) [µg/mL] | MIC80 (Trichophyton rubrum) [µg/mL] | MIC80 (Kluyveromyces marxianus) [µg/mL] | MIC80 (Candida parapsilosis) [µg/mL] | MIC80 (Aspergillus fumigatus) [µg/mL] | MIC80 (Candida albicans [1]) [µg/mL] | MIC80 (Candida albicans [2]) [µg/mL] | MIC80 (Candida tropicalis) [µg/mL]
C[C@@H](c1ncncc1F)[C@](O)(Cn1cncn1)c1ccc(F)cc1F [VORICONAZOLE] | 0.0039 (≈ 0.0112 µM) | 0.0156 (≈ 0.0447 µM) | 0.0039 (≈ 0.0112 µM) | 0.0039 (≈ 0.0112 µM) | 0.0039 (≈ 0.0112 µM) | 0.0039 (≈ 0.0112 µM) | 0.0039 (≈ 0.0112 µM) | 0.0039 (≈ 0.0112 µM)
C[C@@H]1[C@H](O)[C@@H](C)/C=C/C=C/C=C/C=C/C=C/C=C/C=C/[C@H](O[C@@H]2O[C@H](C)[C@@H](O)[C@H](N)[C@@H]2O)C[C@@H]2O[C@](O)(C[C@@H](O)C[C@@H](O)[C@H](O)CC[C@@H](O)C[C@@H](O)CC(=O)O[C@H]1C)C[C@H](O)[C@H]2C(=O)O [AMPHOTERICIN B] | 1 (≈ 1.08 µM) | 4 (≈ 4.33 µM) | 0.25 (≈ 0.271 µM) | 0.25 (≈ 0.271 µM) | 1 (≈ 1.08 µM) | 0.25 (≈ 0.271 µM) | 0.25 (≈ 0.271 µM) | 1 (≈ 1.08 µM)
